Experimental data: the EternaBench riboswitch data

System: MS2 coat protein
Assay: apparent Kd, MS2 coat protein; higher = weaker binding; RNA-MaP array; FMN 200 µM where present
Outline: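 SNAP-549-labelled MS2 coat protein, doubled from 0.7 or 1.5 nM to 3 µM, was titrated over designs transcribed by stalled E. coli RNA polymerase on Illumina sequencing-chip clusters. Titrations were run without and then with constant ligand in 100 mM Tris-HCl pH 7.5, 80 mM KCl, 4 mM MgCl2, BSA, DTT, yeast tRNA and Tween-20. The apparent Kd is the median of filtered per-cluster fits to green signal normalised to red-channel RNA signal and control-cluster median Fmax.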

[1] = designed as: ON switch for flavin mononucleotide, no ligand
[2] = ligand present: flavin mononucleotide, designed as: ON switch for flavin mononucleotide
[3] = designed as: OFF switch for flavin mononucleotide, no ligand
[4] = ligand present: flavin mononucleotide, designed as: OFF switch for flavin mononucleotide

GUAGCUAUUAUUAUACAUGAGGAUCACCCAUGUUACAUGUGUAAGGAUAUUGAUGUUUUUAUUAUCAAGAAGGUACUAUGCUAC
apparent Kd [1]: 12.3 nM
apparent Kd [2]: 8.75 nM

AAAUUUAACGAAGGAUAUGCUGACAUGAGGAUCACCCAUGUGUGCUUUGUGUUGCUGAAACGGGAGCAGAAGGUCGUAUACAUA
apparent Kd [3]: 82.5 nM
apparent Kd [4]: 82.5 nM

CGCUGGAACACAGGAUAUCGCACAUGCCUGAUCCAGUUAAUAUCACAUGAGGAUCACCCAUGUGGUGAGAAGGGUGUCAAGUUU
apparent Kd [3]: 27.1 nM
apparent Kd [4]: 47.2 nM

AACGCCAGUGAGAAGGCAUGUUCACAUGAGGAUCACCCAUGUAUACUCAUGAGGAUAUCAAAUGCGGACCAAAAUAAAAUAAGA
apparent Kd [1]: 464 nM
apparent Kd [2]: 26.6 nM

UUUAGUUGCGGGCAGGAUAUGUAUUAAAAUACAUGAGGAUCACCCAUGUGCGGGUGUAACACCCGACAGAAGGGCCAAUCGCGAC
apparent Kd [1]: 388 nM
apparent Kd [2]: 28.6 nM

GCUCGCGUCGGUUCGCUGGCCUGAGAGGAUAUCCACUGGCAUGUCGACAUGAGGAUCACCCAUGUGGAGAAGGCUCAGGAUAAA
apparent Kd [3]: 311 nM
apparent Kd [4]: 552 nM

AGUGCGUAUGUGAGGAUAUGCUGGUCCUUGGAUCAGCAGAAGGCACAUGAGGAUCACCCAUGUGGUGUCGUACU
apparent Kd [3]: 253 nM
apparent Kd [4]: 27.2 nM

CCCUCACAUGAGGAUCACCCAUGUUAGGAUAUCUACCAGGAGCCUAAAAUGGCCCAACGGAGAAGGAACGUGCA
apparent Kd [3]: 19.8 nM
apparent Kd [4]: 18.6 nM

ACAUGAGGAUCACCCAUGUUAUGUUGGGUACUAAAUUAUUCGUAGGAUAUCGUAGCUAGUUUGUGCGAGAAGGACGCAGUUUUU
apparent Kd [3]: 257 nM
apparent Kd [4]: 277 nM

GCCAUCGCAUGAGGAUAUGCUCCCGUUUCGGGAGCAGAAGGCAUGUCAUAAGACAUGAGGAUCACCCAUGUGGUUAAGAUGGCA
apparent Kd [1]: 335 nM
apparent Kd [2]: 12.4 nM

AAGAUACAUGAGGAUCACCCAUGUGAGGAUAUGUGUAUCCCUAAAAAAGUGUGGGACCACAGAAGGUACUUGGA
apparent Kd [3]: 61.7 nM
apparent Kd [4]: 55.4 nM

UGGUACUAGGGAGGAUAUGGGAAGAUACAUGAGGAUCACCCAUGUUUAAGAAAGCCGAGAGGCAACUAGAAGGCCCUAGUACCU
apparent Kd [1]: 278 nM
apparent Kd [2]: 13.8 nM

UAGCUCGUGUGAGGAUAUGCCGCCGUUUCGGCUGCAGAAGGUGCUACGUUACAUGAGGAUCACCCAUGUCUCUGUUGUUUCGUC
apparent Kd [1]: 32.5 nM
apparent Kd [2]: 30.5 nM

CGGCGCUGUCGAGAGGAUAUGCGGUGAUGGACAUGAGGAUCACCCAUGUUAGCGAUAGCAUCACGGUAGAAGGCUCUACGGCUGC
apparent Kd [1]: 12 nM
apparent Kd [2]: 11.3 nM

UUAUUUAUACAAGGAUAUCAAUUAUAUACAAAUCCAACAUGAGGAUCACCCAUGUUUUAUUUUUUUGAGAAGGUGUAUUGUCAG
apparent Kd [1]: 32.8 nM
apparent Kd [2]: 32 nM

AAGUAGUGUGUGAGGAUAUUGGUGGAAUGACAUAUUAAGAAGGCACAUGAGGAUCACCCAUGUGGGUUGUCACG
apparent Kd [3]: 49.2 nM
apparent Kd [4]: 120 nM

GCUCUACAUGAGGAUCACCCAUGUCCAUCCGCACGAGGAUAUGCAUGGGCGAAAGCUGGUGCAGAAGGCGUGGGAC
apparent Kd [1]: 190 nM
apparent Kd [2]: 98.8 nM

GUGUUACAUGAGGAUCACCCAUGUUGUUUUAGAUAAGGAUAUAUGGUAACGAGAGAAAUAAUAGAAGGUAUUAGGC
apparent Kd [1]: 33.4 nM
apparent Kd [2]: 23.1 nM

UUUUUGUGAGGAUAUCAGUAGUAAAUAAAUAAAAUUACUACUGAGAAGGCACAUGAGGAUCACCCAUGUUCCUU
apparent Kd [3]: 13.7 nM
apparent Kd [4]: 33.4 nM

UCUGCUCGAGGAUAUACAUGAGGAUCACCCAUGUAUCCCUGUAGCAUGGCCUCAGGAUGUAGAAGGCGACGCUA
apparent Kd [3]: 14.9 nM
apparent Kd [4]: 16.8 nM

GCACUGGAUGUAGGAUAUCAGGACGAUAAGUCCUGAGAAGGACAUGAGGAUCACCCAUGUAAAAACUUCCCAGUGCAUAAUAUA
apparent Kd [3]: 15.4 nM
apparent Kd [4]: 18 nM

GCGAUAACAUGAGGAUCACCCAUGUAUGUGGCGGGCCCUACGAGAAGGCCAUGUAACAAAUACAUGGAGGAUAUCGGAUGAGUU
apparent Kd [1]: 153 nM
apparent Kd [2]: 26.6 nM

GUACAUACAAAGUUACAUGAGGAUCACCCAUGUUUAUUGGGAAGAAGGGUAACAUUAUUAGAUAUAUAGGAUAUUUCACAAUUG
apparent Kd [1]: 718 nM
apparent Kd [2]: 387 nM

CUGGGCGGAGGAUAUGCGGGUUGGGCUUUUGUUCGGCUGGGACAUGAGGAUCACCCAUGUAGAAGGUUGUUCGG
apparent Kd [3]: 168 nM
apparent Kd [4]: 124 nM

AUGACAUGCAGAGCGCAACGGCGUACAUGAGGAUCACCCAUGUAGGAUAUACUACACAAAGUGUAGUAGAAGGACAUGCGACUG
apparent Kd [3]: 18.6 nM
apparent Kd [4]: 21.3 nM

AGGUGAAAUGUAGGAUAUGGAAAUAAAUUUUAACCAGAAGGACAUGAGGAUCACCCAUGUGAUAGAGAGUUAUUUAUAACUCCA
apparent Kd [3]: 13.9 nM
apparent Kd [4]: 95.9 nM

UGAGCCUCGUGAGGAUAUACAUGAGGAUCACCCAUGUAAAUGAAAGAUACGUCGAAACGACGAAUGUAGAAGGCACGAGGCUCA
apparent Kd [3]: 18.4 nM
apparent Kd [4]: 61.3 nM

AUGGGACAUGAGGAUCACCCAUGUCAGGAUAUUUAGUCGCUGCGGAAAUGUGUUGGUUGGAGAAGGGACAUCAU
apparent Kd [3]: 38.3 nM
apparent Kd [4]: 35.1 nM

CCGAUUAGCACAGGAUAUGGGAAUUCGUAGUUUCCAGAAGGGUGAGCCAAUACAUGAGGAUCACCCAUGUGCGGUAGGUCGAGA
apparent Kd [1]: 51.1 nM
apparent Kd [2]: 60.7 nM

UUGGACGUCGUAGGAUAUGUAGGAUAUUCCUACAUGAGGAUCACCCAUGUUGACAUGGAAGAAGGACAGAAGCACGAUGUCCAU
apparent Kd [1]: 199 nM
apparent Kd [2]: 5.35 nM

GUCAGCUCGUGAGGAUAUACAACACUGCUACGGCAGUGUAUUAAGAUCACAUGAGGAUCACCCAUGUAGAAGGCACGAGCUGAU
apparent Kd [3]: 14 nM
apparent Kd [4]: 242 nM

UUCAGACAUGAGGAUCACCCAUGUGAGGAUAUGAUGCAGCAGUGGUCUACGCUGUGCAUCAGAAGGCACAUGUG
apparent Kd [3]: 140 nM
apparent Kd [4]: 32.7 nM

GCGGAACAUGAGGAUCACCCAUGUGGAGGGUGUAAAGGAUAUUAUAGAGAGAAGGUAGGGUAAGAAGGUUGCUGGG
apparent Kd [1]: 843 nM
apparent Kd [2]: 763 nM

CCAGACGUAGGAUAUACAUUUGGGUAAUCCCGCGGAUAAUUACAUGAGGAUCACCCAUGUAGAAGGGCGGUAAA
apparent Kd [3]: 38.7 nM
apparent Kd [4]: 28 nM

CUCAUGUGAGGAUAUCAGUAGUGAUACGAUAGUAUUACUGCUGAGAAGGUACAUGAGGAUCACCCAUGUUCCUC
apparent Kd [3]: 26.9 nM
apparent Kd [4]: 37.8 nM

CCUCAUAUUUAGGAUAUGAUGGGUUAUUAUUCGUUAGAAGGAGGUACAUGAGGAUCACCCAUGUCCCGUUUGGG
apparent Kd [3]: 34.2 nM
apparent Kd [4]: 32.9 nM

GUGCAACAUGAGGAUCACCCAUGUCAGGAUAUGCGAAUUUCAUCAAAAGAUGAAAUUUGCAGAAGGGACUGCAC
apparent Kd [3]: 19 nM
apparent Kd [4]: 22.8 nM

UGUCUGUCAGGAUAUCCAGAAGAGAAGAAAGUAAGAUGAGUGGAGAAGGGACAUGAGGAUCACCCAUGUAAUUA
apparent Kd [3]: 31 nM
apparent Kd [4]: 36.4 nM

UGGUACAUGGGAGGAUAUCAUGUACUUACAUGAGGAUCACCCAUGUCGAUGGAGACAUCGGAGAUUGAGAAGGCCCAUGUACCU
apparent Kd [1]: 1220 nM
apparent Kd [2]: 42.2 nM

UGAAAUCAUGUAGGAUAUGCAUGGCGAAGCUACGCAGAAGGACAUGAGGAUCACCCAUGUUAUAGCUACCAAGUUAGGUGGCAA
apparent Kd [3]: 155 nM
apparent Kd [4]: 138 nM

GUAACUUAUGUGAGGAUAUAUUAUGUCUUGGUGUAGUAGAAGGCACAUGAGGAUCACCCAUGUCCAAUUGGUCU
apparent Kd [3]: 229 nM
apparent Kd [4]: 457 nM

CGGCGGAAAGGAUAUGCAUUAAUAUCAAAAUGUGGGCCACGACAUGAGGAUCACCCAUGUAGAAGGUUCAGCCG
apparent Kd [3]: 16 nM
apparent Kd [4]: 14.3 nM

UUGGACGUCGUAGGAUAUGUAGGAUAUUCAUACAUGAGGAUCACCCAUGUUGACAUGGAAGAAGGACAGAAGGACGAUGUCCAU
apparent Kd [1]: 8.63 nM
apparent Kd [2]: 4.56 nM

GCUGGACAAGGAUAUACAUAACGUGCUUCGGCACGAGAUCUACAUGAGGAUCACCCAUGUAGAAGGUGUCCAGC
apparent Kd [3]: 14.8 nM
apparent Kd [4]: 29.2 nM

GAAAAACAUGAGGAUCACCCAUGUAGAAAUAUGGGAGGAUAUACAAAGACGAAAGUCAAAGUAGAAGGCCUAAAAG
apparent Kd [1]: 125 nM
apparent Kd [2]: 31 nM

GUUUCUAUAAGUUAUAAUUAACAGUCAGAAGGUGAUACUACGACAUGAGGAUCACCCAUGUAAUUCAAGGAUAUGAACUUAAUC
apparent Kd [1]: 1120 nM
apparent Kd [2]: 539 nM

AGAUGACAAAGUCAUCUCUGACGGACAUGAGGAUCACCCAUGUAGGAUAUGCUACUCAAAGAGUAGCAGAAGGACAUGUGUCUU
apparent Kd [3]: 33.5 nM
apparent Kd [4]: 173 nM

AUCAUUCGUGUAGGAUAUGCGUGACGAAGUCAUGCAGAAGGACAUGAGGAUCACCCAUGUCUUUCUCGAGCUGUAGCUCGAGGA
apparent Kd [3]: 23.9 nM
apparent Kd [4]: 156 nM

AGCUGGUGACAGCAUCCAUCUUAACAUGAGGAUCACCCAUGUAGAAGGCUGUACGGUUACCGUACAGAGGAUAUACAUAGAUGG
apparent Kd [3]: 7.95 nM

CUGGUUCUCGUAGGAUAUGUAGGAUAUGCCUACAUGAGGAUCACCCAUGUUCGCAUGGCAGAAGGACAGAAGGACGAUCACCAG
apparent Kd [1]: 55.6 nM
apparent Kd [2]: 15.4 nM

CCAUGUUAGCAGGAUAUGCUAUUAAUCUUUUAUGCAGAAGGGCUUACAUGAGGAUCACCCAUGUAUUAAGUCAA
apparent Kd [3]: 14.1 nM
apparent Kd [4]: 47.8 nM

GGAACAACAUGAGGAUAUCGAUGAGUAUAGAGUCGAGAAGGCAUGUCAUAAGACAUGAGGAUCACCCAUGUAGUUACAAUACCA
apparent Kd [1]: 1010 nM
apparent Kd [2]: 69.2 nM

UUGUUGUAUGUAGGAUAUGCGUGUUAUUAUUAUGCAGAAGGACAUGAGGAUCACCCAUGUGUAUUAUUAUUAUAUAUUAUAUAU
apparent Kd [3]: 21.5 nM
apparent Kd [4]: 19.6 nM

AGUCAUACAGGAUAUACAUGAGGAUCACCCAUGUAAAUCCUACAUGGGUGAUCCUCAUGUAGAAGGGUAUGACA
apparent Kd [3]: 11.7 nM
apparent Kd [4]: 10.4 nM

CGUUUGGGAGGAUAUCCAAUAUAUGACAUGAGGAUCACCCAUGUUUCCACUCGUACCUCCGGAGAAGGCCCUGCGU
apparent Kd [3]: 22.9 nM
apparent Kd [4]: 21 nM

AAUUAAUUGUAGAAGGUACUUAAUUAUGAUAUGUAAGGAUAUACGAUAUUAUAACGACAUGUAUGACAUGAGGAUCACCCAUGU
apparent Kd [1]: 11.2 nM
apparent Kd [2]: 8.4 nM
